Data set [1] can be described thus: Efflux clearance from middle ear fluid to plasma in Streptococcus pneumoniae WT3-infected Chinchilla lanigera assessed as unbound Km at 40000 ug/kg, iv followed by local dose of 19 ug/kg into intra-middle ear by compartmental microdialysis. Type of data set: ADME, organism-based.
Data set [2] can be described thus: Efflux clearance from middle ear fluid to plasma in Streptococcus pneumoniae WT3-infected Chinchilla lanigera assessed as unbound Km at 40000 ug/kg, iv followed by local dose of 96 ug/kg into intra-middle ear by compartmental microdialysis. Type of data set: ADME, organism-based.
A short description of data set [3]: Efflux clearance from middle ear fluid to plasma in Chinchilla lanigera assessed as unbound Km at 40000 ug/kg, iv followed by local dose of 19 ug/kg into intra-middle ear by compartmental microdialysis. Type of data set: ADME, organism-based.
The nature of data set [4]: Efflux clearance from middle ear fluid to plasma in Chinchilla lanigera assessed as unbound Km at 40000 ug/kg, iv followed by local dose of 13 ug/kg into intra-middle ear by compartmental microdialysis. Format: ADME, organism-based.
The nature of data set [5]: Efflux clearance from middle ear fluid to plasma in Chinchilla lanigera assessed as unbound Km at 40000 ug/kg, iv followed by local dose of 66 ug/kg into intra-middle ear by compartmental microdialysis. Format: ADME, organism-based.
The nature of data set [6]: Efflux clearance from middle ear fluid to plasma in Chinchilla lanigera assessed as unbound Km at 40000 ug/kg, iv followed by local dose of […] into intra-middle ear by compartmental microdialysis. Format: ADME, organism-based.
Data set [7] can be described thus: Efflux clearance from middle ear fluid to plasma in Chinchilla lanigera assessed as unbound Km at 15000 ug/kg, iv followed by local dose of 164 ug/kg into intra-middle ear by compartmental microdialysis. Type of data set: ADME, organism-based.
For data set [8], the system named is Streptococcus pneumoniae. The data set can be described thus: Antimicrobial activity against amoxicillin-resistant Streptococcus pneumoniae. Format: functional.
Data set [9] deals with Streptococcus pneumoniae. Kind of data set: Antimicrobial activity against Streptococcus pneumoniae WT3 infected in bolus iv dosed Chinchilla lanigera assessed as log reduction in bacterial count within 10 hrs of additional local drug administration into intra-middle ear. Format: functional. In short, it runs like this: (§1)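 Awake chinchillas with 50 CFU S. pneumoniae WT3 in 100 µl PBS inoculated into both middle ear bullae. […] MEF (30-100 µl) was drawn at 1 h predose and at 1, 2, 5, 8 and 10 h. It was serially diluted and plated on 5% sheep blood agar at 37°C under 10% CO2, with counts read at 24 and 48 h. Detection threshold was 25 CFU/ml.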

The test system of data set [10] is Streptococcus pneumoniae. Kind of data set: Antimicrobial activity against amoxicillin-intermediate resistant Streptococcus pneumoniae. Type of data set: functional.
A short description of data set [11]: Terminal half life in Chinchilla lanigera at 40 mg/kg, iv. Format: ADME, organism-based. Also on record: dose 40 mg/kg, route intravenous. As to conditions: in vivo, read-out: beta t1/2 (converted). In short, it runs like this: (§2)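 Conscious, freely moving chinchillas were cannulated in the femoral artery and jugular vein. […] Arterial plasma was taken predose, at time zero and at 10-12 points up to 180 min, then stored at –60°C. Unbound drug was measured by ultrafiltration (1,500 x g, 15 min, 37°C) followed by C18 solid-phase extraction and HPLC.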

Data set [12] is described as follows: Terminal half life in Chinchilla lanigera at 15 mg/kg, iv. Type of data set: ADME, organism-based. The arrangement: dose 15 mg/kg, route intravenous. The note with it: in vivo, read-out: beta t1/2 (converted). In outline: as §2
The nature of data set [13]: Cmax in Chinchilla lanigera at 40 mg/kg, iv followed by local dose of 13 to 235 ug/kg into intra-middle ear. Type of data set: ADME, organism-based. The arrangement: dose 40 mg/kg, route intravenous. The note with it: in vivo. In outline:
as §2

Data set [14] can be described thus: Cmax in Chinchilla lanigera at 15 mg/kg, iv followed by local dose of 13 to 235 ug/kg into intra-middle ear. Format: ADME, organism-based. The arrangement: dose 15 mg/kg, route intravenous. The note with it: in vivo. In outline:
as §2

Data set [15] concerns Streptococcus pneumoniae. Kind of data set: Antimicrobial activity against Streptococcus pneumoniae WT3 infected in bolus iv dosed Chinchilla lanigera assessed as log reduction in bacterial count within 5 hrs of additional local drug administration into intra-middle ear. Type of data set: functional. In outline: as §1

In brackets after ≈: the same amount, converted by molar mass.

Regarding `CC1(C)S[C@@H]2[C@H](NC(=O)[C@H](N)c3ccc(O)cc3)C(=O)N2[C@H]1C(=O)O` [AMOXICILLIN], the Km (commonly the substrate concentration at which the rate is half of its maximum) in data set [1] is 35.9 µg/mL; in [2], 48.6 µg/mL; in data set [3] it was 34 µg/mL; in data set [4], 4.5 µg/mL; in data set [5] it was 54.9 µg/mL; in data set [6] it was 9.3 µg/mL. Further, the Km in data set [7] came out at 17.8 µg/mL. In addition, the figures for the MIC in the data set on Streptococcus pneumoniae [8] and in the data set on Streptococcus pneumoniae [10] were 8 µg/mL (≈ 21.9 µM) and 1 µg/mL (≈ 2.74 µM), respectively. Moreover, the Activity worked out at 2 in the data set on Streptococcus pneumoniae [9] and 5 in the data set on Streptococcus pneumoniae [15]. The half-life in data set [11] and in data set [12] was 18 min each time. Besides, the Cmax (commonly the maximum level reached in the sampled fluid or tissue) turned out to be 8.8 µg/mL in data set [13] and 111 µg/mL in data set [14].

The values are drawn from ChEMBL document CHEMBL1153548 (Antimicrob Agents Chemother, 2007).
